High-throughput results from PubChem BioAssay.
Hits are enriched below; roughly 1.9% of the tested compounds scored in any of these assays.
TDP2 inh: blocks human TDP2 phosphodiesterase activity; inhibition, % at 12.8 µM; actives 0.34% (n = 370,000); recombinant TDP2, T5PNP hydrolysis, p-nitrophenol absorbance 415 nm;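 active = inhibition above the mean of all tested compounds plus 3 SD, set per campaign, cut at about 25% in these data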;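 note: 0% = DMSO with enzyme and 100% = buffer with substrate but no TDP2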
Target sequence (O95551 whole entry, looked up): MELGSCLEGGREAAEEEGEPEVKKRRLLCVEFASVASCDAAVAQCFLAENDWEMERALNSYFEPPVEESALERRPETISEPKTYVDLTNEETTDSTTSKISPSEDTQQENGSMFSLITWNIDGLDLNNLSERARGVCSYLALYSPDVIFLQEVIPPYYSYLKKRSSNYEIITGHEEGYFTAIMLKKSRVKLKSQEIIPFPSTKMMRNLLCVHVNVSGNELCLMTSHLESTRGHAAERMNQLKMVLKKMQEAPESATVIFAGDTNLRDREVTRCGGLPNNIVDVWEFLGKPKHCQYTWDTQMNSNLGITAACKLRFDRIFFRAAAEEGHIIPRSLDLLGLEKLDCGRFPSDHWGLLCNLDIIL
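Assay system: recombinant human TDP2 / Reagent: T5PNP substrate at 5 mM, a TopII-DNA adduct mimic / Measured by: epi absorbance from released p-nitrophenol / Evaluation: % inhibition relative to enzyme-containing and enzyme-free wells / Control set: enzyme-free and DMSO wells / Replicates: each compound tested once, singlicate / Schedule: enzyme reaction with compound for 2 h at 37 °C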
UHRF1 MBD2 ctr: UHRF1 methyl-DNA binding inhibition; inhibition, % at 4.4 µM; UHRF1 binding to methylated oligo, TR-FRET; Q96T88; actives 0.75% (n = 370,000); AID 687016; in the data active = inhibition above about 21%;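 note: UHRF1 SRA domain binding a hemimethylated CpG hairpin DNA probe; 0% = median of test compound wells and 100% = reference inhibitor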
MBD2 inh: MBD2-methylated oligo binding inhibition; actives 0.31% (n = 370,000); inhibition, % at 4.4 µM; AID 686964; TR-FRET, MBD2 binding to methylated oligonucleotide; in the data active = inhibition above about 13%
Rin1-Abl PPI inh: human Rin1-Abl interaction inhibition; P00519+Q13671; TR-FRET Rin1/Abl binding, biochemical; inhibition, % at 7.35 µM; actives 0.4% (n = 360,000); AID 588664; in the data active = inhibition above about 5%, passing the limit was not always enough
LEDGF integ inh: blocks HIV-1 LEDGF/p75-dependent DNA integration. actives 0.64% (n = 370,000). inhibition, % at 3.7 µM. TR-FRET IN-LEDGF/p75 DNA integration, Eu/Cy5;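 active = inhibition above the screen-wide mean plus 3 SD, cut at about 13% in these data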;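 note: signal is the Cy5 over europium emission ratio at 671 and 618 nm; 0% = plate median of compound wells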
IN multimer up: HIV-1 integrase multimerization activation, counter-screen. shares compounds with LEDGF integ inh. TR-FRET HIV-1 integrase multimerization, biochemical. activation, % at 7.7 µM. AID 1053131. actives 17% (n = 2,000); in the data active = activation above about 8.9%
TRFRET interf: TR-FRET optical interference, LEDGF/p75 integration counter-screen | inhibition, % at 7.7 µM | shares compounds with LEDGF integ inh | TR-FRET optical interference counterscreen, HIV-1 IN multimerization | AID 1053135 | 2,000 tested, under 10 active;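 active = inhibition above the mean over all tested compounds plus 3 SD, which no compound reached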;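 note: 0% = integrase with antibodies and DMSO and 100% = antibodies without integrase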
LEDGF integ conf: confirmation of HIV-1 LEDGF/p75-dependent integration inhibitors; inhibition, % at 3.7 µM; actives 36% (n = 2,000); AID 1053136; shares compounds with LEDGF integ inh; TR-FRET LEDGF/p75-dependent HIV-1 integration, biochemical; in the data active = inhibition above about 14%
Active calls of the source: *; nt = no result shown.

SMILES | TDP2 inh | UHRF1 MBD2 ctr | MBD2 inh | Rin1-Abl PPI inh | LEDGF integ inh | IN multimer up | TRFRET interf | LEDGF integ conf
N/C(Cc1ccc(Cl)cc1Cl)=N\OC(=O)c1cccs1 | 1 | 8 | 6 | 1 | 0 | nt | nt | nt
NC(=O)/C(=C\c1ccc([N+](=O)[O-])o1)c1ccco1 | -14 | 4 | -6 | -7 | 22* | 6 | -29 | 28*
COC(=O)[C@H]1C[C@@]2(N3CCCCC3)c3ccccc3N[C@H]2N1S(=O)(=O)c1ccc([N+](=O)[O-])cc1 | 9 | -3 | -5 | nt | 2 | nt | nt | nt
Cc1cccc(CCNC(=O)CSc2nc3c([nH]2)c(=O)n(C)c(=O)n3C)c1 | 4 | 0 | -3 | nt | -1 | nt | nt | nt
O=[N+]([O-])c1ccccc1NC(=S)N/N=C/c1ccc(O)c(O)c1 | -22 | 10 | -3 | 3 | 46* | 11* | -57 | 71*
CC(C)CC(=O)N1CCC(C(=O)NCC2COc3ccccc3O2)CC1 (configuration not stated) | 12 | 0 | -7 | nt | 1 | nt | nt | nt
CN1C2=N[C@H](c3ccc(Br)cc3)CC(=O)N2/C(=C\c2ccccc2)[C@@H]1c1ccccc1 | 5 | -1 | 0 | nt | 1 | nt | nt | nt
CCCNC(=O)C1(C)CCN(CCC(=O)c2ccc(Br)cc2)C1 (configuration not stated) | -2 | 3 | -7 | -5 | 63* | 0 | -1 | 0
Cc1ccn2c(Cc3ccccc3)c(-c3ccc(Br)cc3)nc2c1 | -8 | 20 | 9 | 0 | 2 | nt | nt | nt
O=C1/C(=C\c2ccco2)SC(=S)N1Cc1ccccc1 | -2 | 1 | -3 | 0 | 3 | nt | nt | nt
CC(=O)Nc1cccc(C(=O)/C=C/c2ccco2)c1 | 0 | 1 | 0 | -2 | 4 | nt | nt | nt
Cc1ccc2nc3c(cc(S(=O)(=O)c4ccccc4)c(=N)n3Cc3ccco3)c(=O)n2c1 | -21 | 6 | -2 | -4 | 18* | 2 | -7 | 11
COCCCNC(=O)/C(C#N)=C/c1ccc(OCC(=O)O)c(OC)c1 | -1 | 34* | 7 | -2 | 17* | 23* | -115 | 36*
O=C(c1cc(COc2ccc(F)cc2Cl)on1)N1CCCC(c2ccccc2)C1 (configuration not stated) | -7 | -1 | 2 | -2 | 0 | nt | nt | nt
O=C(Cn1nc(-c2ccccc2)ccc1=O)NCCc1ccc(F)cc1 | 1 | -1 | -7 | nt | 3 | nt | nt | nt
CCc1ccccc1-n1c(SCC(=O)NC)nnc1-c1cccnc1 | 0 | 3 | 2 | 5 | 22* | 0 | 2 | -8
COc1cc(C(=O)O)c2c(c1C)OC(=O)c1c(C)cc(O)c(C=O)c1O2 | 6 | 4 | 1 | -1 | 17* | 0 | 2 | 38*
CC1=CN2C(=N)/C(=C/c3ccc([N+](=O)[O-])o3)C(=O)N=C2S1 | 7 | 8 | 3 | 0 | 18* | 6 | -28 | 17*
CCc1ccc(N2C=C(C(=O)OC)C(c3cccc4ccccc34)C(C#N)=C2N)cc1 (configuration not stated) | -10 | 7 | 9 | nt | 22* | 1 | -3 | 4
O=[N+]([O-])c1ccc(CSc2nnc3ccccn23)cc1 | -3 | 1 | -2 | 1 | 0 | nt | nt | nt
O=C(COC(=O)c1c2c(nc3ccccc13)/C(=C/c1cccc([N+](=O)[O-])c1)CCC2)NC1CCS(=O)(=O)C1 (configuration not stated) | -1 | 3 | 5 | 1 | 0 | nt | nt | nt
COc1ccc2c3c(ccc2c1)C(=O)/C(=C/O)CC3 | 4 | 4 | 4 | -1 | 17* | 5 | -17 | 27*
O=C(CSc1nc2ccccc2[nH]1)NC1CCS(=O)(=O)C1 (configuration not stated) | 4 | -1 | 0 | -1 | 37* | 0 | -1 | -8
CN(C)CCn1nnnc1SCC1=C(C(=O)O)N2C(=O)[C@@H](NC(=O)Cc3csc(N)n3)[C@H]2SC1 | 13 | 39* | 9 | 1 | 24* | 6 | -28 | 19*
CC(=O)CN1Cc2ccccc2/C1=N\C(=O)Nc1ccccc1 | 5 | 1 | 0 | -1 | -2 | nt | nt | nt
SMILES | TDP2 inh | UHRF1 MBD2 ctr | MBD2 inh | Rin1-Abl PPI inh | LEDGF integ inh | IN multimer up | TRFRET interf | LEDGF integ conf
C/C(=N\NC(=O)c1ccccc1[N+](=O)[O-])c1ccc(Br)s1 | -4 | 2 | 2 | 3 | 59* | -1 | 4 | -7
COC(=O)C1=CN(c2ccc(OC)cc2)C(N)=C(C#N)C1c1cccc2ccccc12 (configuration not stated) | 9 | 9 | 4 | nt | 3 | nt | nt | nt
CN(Cc1ccccc1)C(=O)OCc1cn(Cc2ccccc2F)nn1 | -6 | 0 | 0 | nt | 0 | nt | nt | nt
CN(Cc1ccccc1)C(=O)COC(=O)/C=C/c1ccco1 | 15 | 1 | 0 | 2 | 2 | nt | nt | nt
O=[N+]([O-])c1cccc(/C=C/c2ccncc2)c1 | 15 | -10 | 0 | -4 | 19* | 0 | 1 | 0
C[C@H](CO)N1C[C@H](C)[C@@H](CN(C)S(=O)(=O)c2cccs2)Oc2c(NC(=O)NC3CCCCC3)cccc2C1=O | -18 | 0 | -6 | 3 | 18* | 0 | -2 | 1
CC(C)(C)c1ccc(CNc2nc(-c3ccccn3)nnc2-c2ccccc2)cc1 | -9 | 5 | 5 | nt | -7 | nt | nt | nt
CN(CCOC(=O)/C=C/c1ccco1)Cc1ccccc1 | 0 | 26* | 7 | 0 | 23* | 5 | -26 | 38*
C=CCn1c(SCc2cc(=O)n3ccsc3n2)nnc1C1CCCCC1 | -4 | 10 | 4 | -1 | 15* | 6 | -29 | 2
Cc1cc([N+](=O)[O-])ccc1NC(=O)Cc1ccc(F)cc1 | 3 | -2 | -5 | 1 | 85* | 4 | -14 | 2
COc1ccc(-c2c(C(=O)c3ccccc3)[nH]c(N)c2C(=O)NCCc2c[nH]c3ccccc23)cc1 | 2 | 1 | -4 | nt | -3 | nt | nt | nt
Oc1cc(O)cc(C=Cc2ccc(O)c(O)c2)c1 | -11 | 7 | 2 | nt | 51* | 43* | -217 | 42*
N#CC1=C(N)OC2=C(C(=O)CCC2)[C@]12C(=O)N(CC(N)=O)c1ccccc12 | 3 | 4 | 3 | -1 | -3 | nt | nt | nt
O=C(O)/C=C/C(=O)N1Cc2cc3ccccc3nc2C1 | -5 | 8 | 10 | 0 | 19* | 0 | -1 | 3
